Activity calls are given as the source filed them. The calls are words filed in the database; no cut-off is given here.
How the values were obtained:
Nucleic Acid [1] = experiment: Binding affinity to Escherichia coli supercoiled pUC19 DNA assessed as intercalation at 20 to 50 uM by agarose gel electrophoresis in presence of human DNA topoisomerase 1; type: nucleic-acid assay
Method in brief: (§1)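 Supercoiled pUC19 plasmid was incubated with or without compound across the stated µM range, then relaxed with human topoisomerase I. Reactions were stopped with SDS and proteinase K. Samples were run on a 1% agarose gel in TBE for 2 h at 120 V and post-stained with ethidium bromide. Supercoiled, relaxed and nicked bands were scored under UV.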

[2] = Cytotoxicity against human H460 cells after 72 hrs by MTT assay; type: functional, cell-based, NCI-H460
Method in brief: (§2)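 HCT 116 and H 460 were seeded at 3×10^4 cells/mL and MCF-7 at 5×10^4 cells/mL in DMEM with 10% FBS, 2 mM glutamine and antibiotics, at 37 °C in 5% CO2. Compounds were added after 24 h (DMSO <1%). After 72 h, MTT absorbance was read at 570 nm. Runs were technical quadruplicates with ≥2 biological replicates, and IC50 was obtained by linear interpolation around 50% growth.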

HCT-116 = experiment: Cytotoxicity against human HCT116 cells after 72 hrs by MTT assay; type: functional, cell-based; method in brief: as §2
DNA [3] = experiment: Binding affinity to calf thymus DNA assessed as change in melting temperature at 0.5 drug/DNA ratio by spectrophotometry; type: nucleic-acid assay; details: Bos taurus
Method in brief: (§3)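 CT-DNA (20 µM) was dialyzed and incubated alone or with compound at drug/base-pair ratio R 0.25–1 in BPE buffer (6 mM Na2HPO4, 2 mM NaH2PO4, 1 mM EDTA, pH 7.1). A260 was read every min from 20–100 °C at 1 °C/min against a compound-matched reference. Tm was taken from the first-derivative midpoint, and ΔTm = Tm(drug+DNA) − Tm(DNA alone).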

DNA [4] = experiment: Binding affinity to calf thymus DNA assessed as change in melting temperature at 1 drug/DNA ratio by spectrophotometry; type: nucleic-acid assay; details: Bos taurus; method in brief: as §3
MCF7 = experiment: Cytotoxicity against human MCF7 cells after 72 hrs by MTT assay; type: functional, cell-based; method in brief: as §2
[5] = target: DNA topoisomerase 2-alpha (Homo sapiens) (UniProt P11388); experiment: Inhibition of DNA topoisomerase 2 (unknown origin)-mediated DNA cleavage assessed as linear band at 50 uM by agarose gel electrophoresis
Method in brief: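 Topoisomerase II DNA cleavage assay was run per an earlier method, with etoposide as the Topo II poison positive control. Compounds came from 10 mM DMSO stocks freshly diluted in aqueous buffer.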

DNA [6] = experiment: Binding affinity to calf thymus DNA assessed as change in melting temperature at 0.25 drug/DNA ratio by spectrophotometry; type: nucleic-acid assay; details: Bos taurus; method in brief: as §3
[7] = target: T1, DNA topoisomerase 1 (Homo sapiens) (UniProt P11387); experiment: Inhibition of human topoisomerase 1-mediated DNA cleavage assessed as accumulation of nicked DNA at 1 to 50 uM by agarose gel electrophoresis; method in brief: as §1
T1 sequence (whole entry): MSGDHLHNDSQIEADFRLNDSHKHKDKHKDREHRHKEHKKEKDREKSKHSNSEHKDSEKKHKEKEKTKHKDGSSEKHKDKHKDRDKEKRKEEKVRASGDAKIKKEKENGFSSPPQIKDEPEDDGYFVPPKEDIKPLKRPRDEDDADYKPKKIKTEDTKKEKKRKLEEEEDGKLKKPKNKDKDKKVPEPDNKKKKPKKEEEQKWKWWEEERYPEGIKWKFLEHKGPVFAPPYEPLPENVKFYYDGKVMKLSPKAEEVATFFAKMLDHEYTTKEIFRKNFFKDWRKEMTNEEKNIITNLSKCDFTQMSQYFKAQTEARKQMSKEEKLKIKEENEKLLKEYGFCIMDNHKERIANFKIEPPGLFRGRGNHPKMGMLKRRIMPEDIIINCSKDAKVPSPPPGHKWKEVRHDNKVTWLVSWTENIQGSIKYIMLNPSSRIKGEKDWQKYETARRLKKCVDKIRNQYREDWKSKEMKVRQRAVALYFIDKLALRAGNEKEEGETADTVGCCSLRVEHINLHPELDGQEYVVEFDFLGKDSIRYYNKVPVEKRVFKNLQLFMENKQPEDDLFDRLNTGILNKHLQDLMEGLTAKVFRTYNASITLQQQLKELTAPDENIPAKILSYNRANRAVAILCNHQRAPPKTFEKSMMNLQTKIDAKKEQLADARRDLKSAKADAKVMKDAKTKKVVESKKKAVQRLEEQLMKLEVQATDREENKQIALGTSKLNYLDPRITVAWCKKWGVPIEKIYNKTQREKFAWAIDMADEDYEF

Nucleic Acid [8] = experiment: Binding affinity to Escherichia coli supercoiled pUC19 DNA assessed as intercalation at 1 to 50 uM by agarose gel electrophoresis in presence of human DNA topoisomerase 1; type: nucleic-acid assay; method in brief: as §1
DNA [9] = experiment: Binding affinity to calf thymus DNA assessed as hypochromic effect at 20 uM by UV-Visible spectroscopy relative to control; type: nucleic-acid assay; details: Bos taurus
Method in brief: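 Compound (20 µM) in BPE buffer pH 7.1 was titrated with CT-DNA, 10–100 µM in 10 µM steps and then to 200 µM in 20 µM steps (base pairs). Spectra were recorded from 230–530 nm in a 10 mm quartz cuvette, referenced against a cuvette holding the same DNA concentration.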

Nucleic Acid [10] = experiment: Binding affinity to Escherichia coli supercoiled pUC19 DNA assessed as intercalation at 0.2 to 5 uM by agarose gel electrophoresis in presence of human DNA topoisomerase 1; type: nucleic-acid assay; method in brief: as §1
DNA [11] = experiment: Binding affinity to calf thymus DNA at 50 uM by circular dichroism spectra analysis; type: nucleic-acid assay; details: Bos taurus
Method in brief: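 Drug (50 µM) was incubated in BPE buffer with or without CT-DNA at 0.1–100 µM. CD spectra were recorded from 480 to 230 nm in a 10 mm quartz cell at 20 °C under Peltier control.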

[12] = Binding affinity to DNA (unknown origin) assessed as inhibition of DNase1-mediated cleavage at 2 to 5 uM by DNase1 footprinting assay
Method in brief: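 DNase I footprinting run essentially per an earlier protocol. Gels were exposed to a storage screen at room temperature and then scanned. Compounds were made as 10 mM DMSO stocks and freshly diluted into aqueous buffer.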

[13] = target: DNA topoisomerase 2-alpha (Homo sapiens) (UniProt P11388); details: 20 to 50 uM

Sequence of DNA topoisomerase 2-alpha (Homo sapiens) (P11388 whole entry): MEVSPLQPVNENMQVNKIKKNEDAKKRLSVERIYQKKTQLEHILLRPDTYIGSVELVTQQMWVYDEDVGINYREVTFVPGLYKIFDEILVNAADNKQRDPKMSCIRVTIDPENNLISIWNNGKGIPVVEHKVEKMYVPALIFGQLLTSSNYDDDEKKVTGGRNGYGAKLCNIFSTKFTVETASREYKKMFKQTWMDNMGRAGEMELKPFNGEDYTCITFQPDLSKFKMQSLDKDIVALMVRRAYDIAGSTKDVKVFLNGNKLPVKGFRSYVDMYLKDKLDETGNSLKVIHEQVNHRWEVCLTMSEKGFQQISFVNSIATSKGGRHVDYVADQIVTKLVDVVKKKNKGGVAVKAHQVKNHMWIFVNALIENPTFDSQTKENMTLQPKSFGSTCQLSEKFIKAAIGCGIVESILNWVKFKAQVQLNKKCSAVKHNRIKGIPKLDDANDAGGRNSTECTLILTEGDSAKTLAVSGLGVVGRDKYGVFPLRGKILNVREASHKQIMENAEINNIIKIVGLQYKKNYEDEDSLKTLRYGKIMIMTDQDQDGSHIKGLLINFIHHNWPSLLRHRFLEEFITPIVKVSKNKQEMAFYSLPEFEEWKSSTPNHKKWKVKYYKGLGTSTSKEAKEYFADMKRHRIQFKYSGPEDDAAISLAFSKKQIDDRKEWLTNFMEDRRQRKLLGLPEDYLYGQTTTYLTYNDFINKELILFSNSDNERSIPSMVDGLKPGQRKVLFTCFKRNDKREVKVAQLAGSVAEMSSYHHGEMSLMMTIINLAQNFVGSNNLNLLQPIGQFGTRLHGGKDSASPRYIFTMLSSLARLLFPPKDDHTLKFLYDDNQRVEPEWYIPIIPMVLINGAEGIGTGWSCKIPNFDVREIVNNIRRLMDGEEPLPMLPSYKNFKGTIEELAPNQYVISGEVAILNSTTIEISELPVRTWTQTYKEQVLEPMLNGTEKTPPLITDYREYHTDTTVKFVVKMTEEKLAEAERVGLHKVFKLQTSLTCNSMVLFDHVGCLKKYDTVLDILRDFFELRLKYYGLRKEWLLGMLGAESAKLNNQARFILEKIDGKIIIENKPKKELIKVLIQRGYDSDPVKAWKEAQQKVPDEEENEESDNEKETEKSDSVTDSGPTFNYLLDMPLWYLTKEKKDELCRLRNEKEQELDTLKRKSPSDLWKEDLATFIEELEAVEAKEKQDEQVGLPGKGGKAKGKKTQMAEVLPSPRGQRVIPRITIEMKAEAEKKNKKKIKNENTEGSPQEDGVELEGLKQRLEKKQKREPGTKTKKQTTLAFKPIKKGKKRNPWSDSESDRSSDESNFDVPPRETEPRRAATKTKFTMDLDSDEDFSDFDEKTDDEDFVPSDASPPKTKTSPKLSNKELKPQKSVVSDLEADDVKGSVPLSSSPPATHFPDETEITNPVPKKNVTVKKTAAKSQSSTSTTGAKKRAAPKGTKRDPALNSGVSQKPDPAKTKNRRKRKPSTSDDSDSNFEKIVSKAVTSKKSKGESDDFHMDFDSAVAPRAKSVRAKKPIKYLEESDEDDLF

| Compound | Activity (DNA [3]) | Activity (DNA [4]) | Topo II DNA cleavage inhibition (active/not active) [5] | Activity (DNA [6]) | inhibition [7] | IC50 ([2]; Homo sapiens, NCI-H460, 72 h) | IC50 (HCT-116; Homo sapiens, HCT-116, 72 h) | IC50 (MCF7; Homo sapiens, MCF7, 72 h) | also measured |
| --- | --- | --- | --- | --- | --- | --- | --- | --- | --- |
| Nc1ccc2[nH]c(=O)c3sc4ccccc4c3c2c1 [listing 1 of 3 here] |  |  |  |  |  | 6 µM | 3 µM | 2 µM |  |
| CN(C)c1ccc(NC(=O)c2sc3sccc3c2Cl)cc1 |  |  |  |  |  | > 100 µM | > 100 µM | > 100 µM |  |
| CC(=O)Nc1ccc(NC(=O)c2sc3sccc3c2Cl)cc1 |  |  |  |  |  | > 100 µM | ≥ 100 µM | > 100 µM |  |
| C[N+](C)(C)c1ccc(NC(=O)c2sc3ccccc3c2Cl)cc1 |  |  | Active |  | inactive | 20 µM | 17 µM | 17 µM | Activity (DNA [9]): 23%; Activity (Nucleic Acid [1]): Active; ΔTm (DNA [3]): 1 °C; ΔTm (DNA [4]): 3 °C |
| Nc1ccc2[nH]c(=O)c3sc4ccccc4c3c2c1 [listing 2 of 3 here] |  |  |  |  |  |  |  |  | IC50 ([2]; nci-h460): 9 µM; IC50 (HCT-116; hct-116): 4 µM |
| CC(=O)N(C)c1ccc2c(c1)c1c(sc3ccccc31)c(=O)n2C |  |  |  |  |  | 40 µM | 14 µM | ≥ 100 µM |  |
| Nc1ccc(NC(=O)c2sc3ccccc3c2Cl)cc1 [listing 2 of 3 here] |  |  |  |  |  | > 100 µM | ≥ 100 µM |  | IC50 (MCF7; mcf7): 24 µM |
| O=C(Nc1ccc([N+](=O)[O-])cc1)c1sc2sccc2c1Cl |  |  |  |  |  | > 100 µM | > 100 µM | ≥ 100 µM |  |
| Nc1ccc(NC(=O)c2sc3ccccc3c2Cl)cc1 [listing 3 of 3 here] |  |  |  |  |  |  |  |  | IC50 (MCF7; mcf7): ≥ 100 µM |
| COc1cc([C@@H]2c3cc4c(cc3[C@@H](O[C@@H]3O[C@@H]5CO[C@@H](C)O[C@H]5[C@H](O)[C@H]3O)[C@H]3COC(=O)[C@H]23)OCO4)cc(OC)c1O |  |  |  |  |  |  |  |  | inhibition [13]: Active |

Now from value to compound, other results behind:

| Activity (DNA [3]) | Activity (DNA [4]) | Topo II DNA cleavage inhibition (active/not active) [5] | Activity (DNA [6]) | inhibition [7] | Compound | IC50 ([2]; Homo sapiens, NCI-H460, 72 h) | IC50 (HCT-116; Homo sapiens, HCT-116, 72 h) | IC50 (MCF7; Homo sapiens, MCF7, 72 h) | also measured |
| --- | --- | --- | --- | --- | --- | --- | --- | --- | --- |
| inactive | inactive | inactive | inactive | inactive | CC(=O)Nc1ccc2[nH]c(=O)c3sc4ccccc4c3c2c1 | > 100 µM | 30 µM | 76 µM | Activity (Nucleic Acid [1]): Active |
| inactive | inactive | inactive | inactive | inactive | CN(C)c1ccc2[nH]c(=O)c3sc4ccccc4c3c2c1 | 37 µM | 7 µM | 7 µM | Activity (Nucleic Acid [8]): inactive |
| inactive | inactive | inactive | inactive | inactive | Nc1ccc2[nH]c(=O)c3sc4ccccc4c3c2c1 [listing 3 of 3 here] |  |  |  | Activity (DNA [9]): 58%; Activity (Nucleic Acid [1]): Active; ΔTm (DNA [3]): 2 °C |
| inactive | inactive | inactive | inactive | inactive | Nc1ccc(NC(=O)c2sc3ccccc3c2Cl)cc1 [listing 1 of 3 here] |  |  |  | Activity (Nucleic Acid [8]): inactive |
|  |  | inactive |  | inactive | CN(C)c1ccc2c(c1)c1c(sc3ccccc31)c(=O)n2C | 13 µM | 5 µM | 16 µM | Activity (DNA [9]): 46%; Activity (Nucleic Acid [1]): Active; ΔTm (DNA [3]): 0 °C; ΔTm (DNA [4]): 3 °C |
|  |  | inactive |  | inactive | Cn1c(=O)c2sc3ccccc3c2c2cc([N+](C)(C)C)ccc21 | 18 µM | 5 µM | 10 µM | Activity (DNA [9]): 48%; Activity (Nucleic Acid [10]): Active; ΔTm (DNA [3]): 2.9 °C; ΔTm (DNA [4]): 5.9 °C; Activity (DNA [11]): inactive; Activity [12]: Active |
| inactive | inactive | inactive | inactive |  | CN(C)c1ccc(NC(=O)c2sc3ccccc3c2Cl)cc1 | > 100 µM | > 100 µM | > 100 µM |  |
| inactive | inactive | inactive | inactive |  | O=C(Nc1ccc([N+](=O)[O-])cc1)c1sc2ccccc2c1Cl | 55 µM | ≥ 100 µM | > 100 µM |  |
|  |  | inactive |  | inactive | CC(=O)Nc1ccc2c(c1)c1c(sc3ccccc31)c(=O)n2CCCN(C)C | 0.3 µM | 0.2 µM | 0.6 µM | Activity (DNA [9]): 24%; Activity (Nucleic Acid [10]): Active; ΔTm (DNA [3]): 12.7 °C; ΔTm (DNA [4]): 19 °C; ΔTm (DNA [6]): 10 °C; Activity [12]: Active |
|  |  | inactive |  | inactive | C[N+](C)(C)c1ccc2[nH]c(=O)c3sc4ccccc4c3c2c1 | > 100 µM | > 100 µM | 50 µM | Activity (DNA [9]): 49%; Activity (Nucleic Acid [10]): Active; ΔTm (DNA [3]): 12.8 °C; ΔTm (DNA [4]): 16.9 °C; Activity (DNA [11]): inactive; ΔTm (DNA [6]): 10 °C; Activity [12]: Active |
| inactive | inactive | inactive | inactive |  | CC(=O)Nc1ccc(NC(=O)c2sc3ccccc3c2Cl)cc1 | > 100 µM | > 100 µM | > 100 µM |  |
|  |  | inactive |  | inactive | O=c1[nH]c2ccc([N+](=O)[O-])cc2c2c1sc1ccccc12 | 18 µM | 22 µM | 49 µM | Activity (Nucleic Acid [8]): inactive |
